An excerpt weighted towards active compounds, which were near 1.4% of everything screened.
FXIIa inh 1536 = factor XIIa (human) inhibition. P00748. purified FXIIa, Boc-QGR-AMC fluorogenic substrate, 2 h. inhibition, % at 5 µM. 220,000 compounds, 0.3% hits. AID 800; in the data active = inhibition above about 40%;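 note: 0% = enzyme with no compound and 100% = blank without enzyme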
Target sequence (P00748 20-372 limits assumed): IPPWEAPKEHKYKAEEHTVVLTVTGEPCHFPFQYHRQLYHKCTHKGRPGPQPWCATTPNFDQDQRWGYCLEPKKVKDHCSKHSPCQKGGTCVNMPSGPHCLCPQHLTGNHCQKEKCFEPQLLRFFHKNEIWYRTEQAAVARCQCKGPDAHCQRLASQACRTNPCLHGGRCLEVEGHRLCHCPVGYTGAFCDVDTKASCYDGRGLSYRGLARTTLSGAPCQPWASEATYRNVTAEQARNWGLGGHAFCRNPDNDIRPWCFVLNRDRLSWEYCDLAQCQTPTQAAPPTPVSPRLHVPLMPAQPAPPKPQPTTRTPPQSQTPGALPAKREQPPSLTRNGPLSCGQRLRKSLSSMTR
Target sequence (P00748 373-615 limits assumed): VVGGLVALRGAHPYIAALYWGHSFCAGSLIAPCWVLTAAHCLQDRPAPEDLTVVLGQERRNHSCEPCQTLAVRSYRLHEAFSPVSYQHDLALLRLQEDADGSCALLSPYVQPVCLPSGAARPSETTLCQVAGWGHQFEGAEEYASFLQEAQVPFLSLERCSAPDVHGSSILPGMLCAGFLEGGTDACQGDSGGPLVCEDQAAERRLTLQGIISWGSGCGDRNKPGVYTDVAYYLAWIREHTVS
FXIa inh = inhibitors of human coagulation factor XIa; P03951; purified FXIa, Boc-Glu-Ala-Arg-AMC fluorogenic substrate; inhibition, % at 5 µM; 220,000 compounds, 0.14% hits;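 active = inhibition of at least 40%; inactive = inhibition below 40%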;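 note: fluorescence of freed AMC excited at 355 nm; 0% = enzyme without compound and 100% = no enzyme blank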
Rce1 inhib = blocks yeast Ras-converting enzyme | yeast membranes, quenched prenylated peptide cleavage fluorescence | 290,000 compounds, 0.27% hits | Q03530 | calls only | AID 2563;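 active = fall in fluorescence gain of 50% or more versus controls, with final raw signal at or below 3038400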;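 note: plate controls were neutral control wells for no effect and wells lacking membranes for full effect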
thrombin 1536 = blocks human thrombin protease activity; P00734; AID 1046; alpha-thrombin, Boc-VPR-AMC fluorogenic substrate cleavage; 220,000 compounds, 0.26% hits; inhibition, % at 5 µM;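 active = inhibition at or above 40%; inactive = inhibition below 40%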;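 note: 0% = enzyme with no compound and 100% = wells without enzyme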
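Test system: human alpha-thrombin; medium: pH 7.5 Tris-saline with Tween 20; times: reaction at room temperature; signal: AMC fluorescence at 355 nm excitation and 460 nm emission; also added: Boc-VPR-AMC substrate, 15 µM final; dosing: one concentration per compound, 5 µM, with 0.2% DMSO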
hK5 inh = inhibitors of human kallikrein 5. recombinant hK5, fluorogenic AMC substrate cleavage. inhibition, % at 5 µM. 210,000 compounds, 0.59% hits. AID 873;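 active = inhibition of 40% or more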;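 note: 0% = enzyme controls without compound and 100% = no-enzyme blanks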
CTSL1 counter = blocks F. hepatica cathepsin L1 in PFM18AAP counter-screen | recombinant F. hepatica cathepsin L1, Z-Leu-Arg-MCA fluorescence | inhibition, % at 5.96 µM | 300,000 compounds, 0.49% hits | AID 1906;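 active = inhibition above the mean of all tested compounds plus 3 SD, set per screening campaign, cut at about 17% in these data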;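 note: 0% = plate median of test compound wells and 100% = 1 µM Z-Phe-Ala-diazomethylketone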
Numbers without * were called inactive; i = inactive; . = no result shown; + = active, no number.

SMILES	FXIIa inh 1536	FXIa inh	Rce1 inhib	thrombin 1536	hK5 inh	CTSL1 counter
CCCc1cc(-c2[nH]ncc2-c2ccc(C(=O)OCC)o2)c(O)cc1O	6.6	-0.9	i	-1.8	-8.2	0.9
C/C(Cc1ccccc1)=N\NC(=O)CNC(=O)c1cccc(Cl)c1	-2.7	7.8	i	3.6	-1.3	-4.7
CCc1ccc(NC(=O)CCn2cccc2)cc1	14.2	41.2*	i	10.6	14.9	-4.7
CCOC(=O)[C@@H]1[C@H]2COc3ccccc3[C@H]2N2C(=O)N(c3ccc(Cl)cc3)C(=O)[C@@]12C	.	.	i	.	.	-1.2
O=C(O)c1ccc(N/N=C/c2ccc(OC(=O)c3ccccc3Cl)cc2)cc1	6.6	12.5	i	-1.4	-2.7	2.0
COC(=O)Nc1ccc([N+](=O)[O-])cc1OC	4.8	-44.9	i	3.3	-4.5	1.4
c1ccc2c(c1)CCN(c1nc(CN3CCOCC3)nc3sc4c(c13)CCCC4)C2	4.8	-3.6	i	-2.9	-0.4	-1.2
COc1ccccc1NC(=O)c1cnc(SCC(=O)NCC2CCCO2)n(C)c1=O (stereo unspecified)	.	.	i	.	.	4.0
Cc1ccc(NC(=O)CN(C)C(=O)Nc2ccc(C)cc2)cc1	.	.	.	.	.	-0.9
Cc1ccc(C)c(NC(=O)NNS(=O)(=O)c2ccc(C)c(C)c2)c1	.	.	i	.	.	-3.2
Cc1ccc2[nH]c3c(c2c1)CN(C(=O)CN(C)CC1OCCO1)CC3	11.9	2.7	i	1.1	-14.4	16.8*
CC1(C)CC(=O)C=C(NCCN2CCN(C(=S)NC3CCCCC3)CC2)C1	5.9	5.5	i	-3.0	-4.1	-3.2
COc1cc(OC)cc(-n2nc(C(=O)NCCCN3CCOCC3)c3ccccc3c2=O)c1	8.4	5.0	.	-0.9	13.9	-2.5
CCC(=O)N1CCN=C1SCc1ccccc1	29.1	11.4	i	14.0	41.1*	2.6
CC1CCN(Cc2c(C(=O)N/N=C/c3ccc(C(F)(F)F)cc3)nnn2-c2nonc2N)CC1	.	.	i	.	.	3.8
C=CCNC(=O)C(C#N)c1nc2ccccc2nc1N1CCN(Cc2ccccc2)CC1 (stereo unspecified)	23.5	15.7	i	104.3*	35.2	-3.3
CCOC(=O)C(C(=O)OCC)N(C#N)c1nc(OC)nc(N(C)C)n1	15.8	-1.2	i	0.7	3.8	76.8*
COC(=O)c1ccc(C(=O)OC)c(NC(=S)N2CCCC(C)C2)c1 (stereo unspecified)	12.7	20.7	i	2.3	-5.1	-6.9
CCN(CC)C(=O)c1sc(NC(=O)Cc2ccccc2)c(C#N)c1C	18.3	15.0	i	23.4	40.8*	-1.1
CN(C)c1ccc(/C=N/NC(=O)CNC(=O)c2ccco2)cc1	5.8	-1.1	+	-6.2	.	4.2
O=C(NN=C1CCCC1)c1ccccc1OCc1ccc(Cl)cc1	27.9	51.8*	i	33.3	37.7	-0.5
CCOC(=O)N1CCN(C(=O)Nc2cccc3ccccc23)CC1	12.3	-0.1	i	-5.7	5.3	17.4*
CC1=C(C(=O)NCc2ccccn2)C2(CCC(C)CC2)OC1=O (stereo unspecified)	25.5	5.8	i	12.4	114.5*	1.2
COc1ccc(C2=CC(=O)OC3(CCCCC3)O2)cc1	16.4	5.4	i	4.8	6.5	2.9
C1=C(c2ccccc2)CCN(c2nc3ccccc3n3cnnc23)C1	3.7	-1.2	i	-6.0	40.6*	2.3
SMILES	FXIIa inh 1536	FXIa inh	Rce1 inhib	thrombin 1536	hK5 inh	CTSL1 counter
CC(C)C1Cc2c(C#N)c(N)n(C)c(=S)c2CO1 (stereo unspecified)	17.4	5.9	i	17.9	53.3*	-1.8
COc1ccccc1N1CCN(C(=S)NC(=O)/C=C/c2ccccc2)CC1	0.7	-4.3	i	-6.0	13.7	1.5
O=C(NNc1cc(Cl)ccc1Cl)c1cccs1	17.6	23.5	i	34.5	54.8*	-1.0
C/C(Cc1ccccc1)=N\NC(=O)CNC(=O)c1ccc(Cl)cc1Cl	86.4*	12.1	i	3.5	78.0*	-6.8
COc1ccc(/C=c2\s/c(=C/C(=O)c3ccc(C)cc3)[nH]c2=O)cc1OC	0.5	-3.0	i	-3.5	14.3	4.0
O=C(Nc1ccccc1)C1=C[C@H](c2coc3ccccc3c2=O)C[C@H](OCCCCO)O1	7.7	-0.4	i	-0.8	1.2	0.1
O=C1CCC(C(=O)N2CCN(c3cnccn3)CC2)CN1CCc1cccc(F)c1 (stereo unspecified)	.	.	i	.	.	-2.8
COc1ccc(/C=N\NC(=O)/C(=C\Nc2nccc(C)n2)NC(=O)c2ccccc2)cc1	5.1	3.4	i	-4.6	9.3	20.1*
Cn1c(=O)c2c(nc(SCCN3CCOCC3)n2C)n(C)c1=O	.	.	i	.	.	0.3

From PubChem
